Experimental data taken from ChEMBL document CHEMBL1148694, “Calcitriol derivatives with two different side-chains at C-20. Part 4: further chain modifications that alter VDR-dependent monocytic differentiation potency in human leukemia cells” (2007).
Active and inactive are the calls of the source. The calls are words filed in the database; no cut-off is given here.

tested on: not listed separately; test: Induction of differentiation in human HL60-G cells assessed as CD11b expression; type: functional; details: not given
Outline: (§1)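 HL60-G33 cells in RPMI 1640 with 10% bovine calf serum at 37 °C, 5% CO2, given compounds in fresh medium (ethanol vehicle); 1,25D at 0.1, 1 and 10 nM. 1×10^6 cells washed twice in PBS, stained on ice for 45 min with MO1-FITC (CD11b) and MY4-RD1 (CD14), then washed. Flow cytometry with acquisition set on isotype controls.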

Compound | ED20 [nM]
C=C1/C(=C\C=C2/CCC[C@@]3(C)C2CC[C@@H]3[C@]2(CCCC(C)(C)O)C[C@H]2CCC(C)(C)O)C[C@@H](O)C[C@@H]1O (stereo partly specified) | 19.75
C=C1/C(=C\C=C2/CCC[C@@]3(C)C2CC[C@@H]3[C@]2(CC#CC(O)(C(F)(F)F)C(F)(F)F)C[C@H]2CCC(C)(C)O)C[C@@H](O)C[C@@H]1O (stereo partly specified) | 0.52
CC(C)(O)CCC[C@@]1([C@H]2CCC3/C(=C/C=C4C[C@@H](O)C[C@H](O)C4)CCC[C@@]32C)C[C@H]1CCC(C)(C)O (stereo partly specified) | 98.75
C=C1/C(=C\C=C2/CCC[C@@]3(C)C2CC[C@@H]3[C@H](C)CCCC(C)(C)O)C[C@@H](O)C[C@H]1O (stereo partly specified) | 1.2
CC(C)(O)CC[C@@H]1C[C@@]1(CC#CC(O)(C(F)(F)F)C(F)(F)F)[C@H]1CCC2/C(=C/C=C3C[C@@H](O)C[C@H](O)C3)CCC[C@@]21C (stereo partly specified) | 1.17

tested on: not listed separately; test: Induction of differentiation in human HL60-G cells assessed as CD14 expression; type: functional; details: not given; outline: as §1

Compound | ED20 [nM]
C=C1/C(=C\C=C2/CCC[C@@]3(C)C2CC[C@@H]3[C@]2(CCCC(C)(C)O)C[C@H]2CCC(C)(C)O)C[C@@H](O)C[C@H]1F (stereo partly specified) | >500
C=C1/C(=C\C=C2/CCC[C@@]3(C)C2CC[C@@H]3[C@]2(CCCC(C)(C)O)C[C@H]2CCC(C)(C)O)C[C@@H](O)C[C@@H]1O (stereo partly specified) | 9.97
C=C1/C(=C\C=C2/CCC[C@@]3(C)C2CC[C@@H]3[C@]2(CC#CC(O)(C(F)(F)F)C(F)(F)F)C[C@H]2CCC(C)(C)O)C[C@@H](O)C[C@@H]1O (stereo partly specified) | 0.24
CC(C)(O)CCC[C@@]1([C@H]2CCC3/C(=C/C=C4C[C@@H](O)C[C@H](O)C4)CCC[C@@]32C)C[C@H]1CCC(C)(C)O (stereo partly specified) | 66.03
C=C1/C(=C\C=C2/CCC[C@@]3(C)C2CC[C@@H]3[C@H](C)CCCC(C)(C)O)C[C@@H](O)C[C@H]1O (stereo partly specified) | 0.57
CC(C)(O)CC[C@@H]1C[C@@]1(CC#CC(O)(C(F)(F)F)C(F)(F)F)[C@H]1CCC2/C(=C/C=C3C[C@@H](O)C[C@H](O)C3)CCC[C@@]21C (stereo partly specified) | 0.46

tested on: not listed separately; test: Induction of differentiation in human HL60-G cells assessed as CD11b expression relative to 1-alpha,25-dihydroxyvitamin D3; type: functional; details: not given; outline: as §1

Compound | Activity
C=C1/C(=C\C=C2/CCC[C@@]3(C)C2CC[C@@H]3[C@]2(CCCC(C)(C)O)C[C@H]2CCC(C)(C)O)C[C@@H](O)C[C@H]1F (stereo partly specified) | <0.002
C=C1/C(=C\C=C2/CCC[C@@]3(C)C2CC[C@@H]3[C@]2(CCCC(C)(C)O)C[C@H]2CCC(C)(C)O)C[C@@H](O)C[C@@H]1O (stereo partly specified) | 0.06
C=C1/C(=C\C=C2/CCC[C@@]3(C)C2CC[C@@H]3[C@]2(CC#CC(O)(C(F)(F)F)C(F)(F)F)C[C@H]2CCC(C)(C)O)C[C@@H](O)C[C@@H]1O (stereo partly specified) | 2.31
CC(C)(O)CCC[C@@]1([C@H]2CCC3/C(=C/C=C4C[C@@H](O)C[C@H](O)C4)CCC[C@@]32C)C[C@H]1CCC(C)(C)O (stereo partly specified) | 0.01
CC(C)(O)CC[C@@H]1C[C@@]1(CC#CC(O)(C(F)(F)F)C(F)(F)F)[C@H]1CCC2/C(=C/C=C3C[C@@H](O)C[C@H](O)C3)CCC[C@@]21C (stereo partly specified) | 1.03

tested on: not listed separately; test: Induction of differentiation in human HL60-G cells assessed as CD14 expression relative to 1-alpha,25-dihydroxyvitamin D3; type: functional; details: not given; outline: as §1

Compound | Activity
C=C1/C(=C\C=C2/CCC[C@@]3(C)C2CC[C@@H]3[C@]2(CCCC(C)(C)O)C[C@H]2CCC(C)(C)O)C[C@@H](O)C[C@H]1F (stereo partly specified) | <0.001
C=C1/C(=C\C=C2/CCC[C@@]3(C)C2CC[C@@H]3[C@]2(CC#CC(O)(C(F)(F)F)C(F)(F)F)C[C@H]2CCC(C)(C)O)C[C@@H](O)C[C@@H]1O (stereo partly specified) | 2.38
CC(C)(O)CCC[C@@]1([C@H]2CCC3/C(=C/C=C4C[C@@H](O)C[C@H](O)C4)CCC[C@@]32C)C[C@H]1CCC(C)(C)O (stereo partly specified) | 0.009
CC(C)(O)CC[C@@H]1C[C@@]1(CC#CC(O)(C(F)(F)F)C(F)(F)F)[C@H]1CCC2/C(=C/C=C3C[C@@H](O)C[C@H](O)C3)CCC[C@@]21C (stereo partly specified) | 1.24

tested on: not listed separately; test: (§2) Induction of CYP24 mRNA expression in human HL60-G cells at 1 nM after 12 hrs relative to 1-alpha,25-dihydroxyvitamin D3; type: functional; details: not given
Outline: (§3)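 HL60-G33 cells exposed to 1 nM compound for 12 h. Total RNA from 5×10^6 cells was DNase-treated, and 1 μg was reverse transcribed with MuLV RT and oligo-d(T). CYP24 transcript measured by SYBR green real-time PCR on a LightCycler with ARP0 as internal control. Values normalized to 1,25D treatment.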

Compound | Fold change
C=C1/C(=C\C=C2/CCC[C@@]3(C)C2CC[C@@H]3[C@]2(CC#CC(O)(C(F)(F)F)C(F)(F)F)C[C@H]2CCC(C)(C)O)C[C@@H](O)C[C@@H]1O (stereo partly specified) | 30
CC(C)(O)CC[C@@H]1C[C@@]1(CC#CC(O)(C(F)(F)F)C(F)(F)F)[C@H]1CCC2/C(=C/C=C3C[C@@H](O)C[C@H](O)C3)CCC[C@@]21C (stereo partly specified) | 2.5

tested on: HL60-G; test: as §2; type: functional; details: not given; outline: as §3

Compound | Activity
C=C1/C(=C\C=C2/CCC[C@@]3(C)C2CC[C@@H]3[C@]2(CCCC(C)(C)O)C[C@H]2CCC(C)(C)O)C[C@@H](O)C[C@@H]1O (stereo partly specified) | inactive

tested on: not listed separately; test: Cell cycle arrest in HL60-G cells assessed as accumulation at G1 phase after 48 to 72 hrs; type: functional, cell-based; details: Homo sapiens
Outline: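 HL60-G33 cells in RPMI 1640 with 10% bovine calf serum, 37 °C, 5% CO2, given compounds in fresh medium (ethanol vehicle) for 48 and 72 h over increasing concentrations. 1×10^6 cells fixed in 75% ethanol at -20 °C overnight, treated with RNase A 100 U/mL at 37 °C for 1 h, stained with propidium iodide 10 μg/mL. Flow cytometry; G1/S ratio.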

Compound | Activity
C=C1/C(=C\C=C2/CCC[C@@]3(C)C2CC[C@@H]3[C@]2(CC#CC(O)(C(F)(F)F)C(F)(F)F)C[C@H]2CCC(C)(C)O)C[C@@H](O)C[C@@H]1O (stereo partly specified) | Active

tested on: HL60-40AF; test: Induction of differentiation in 1-alpha,25-dihydroxyvitamin D3 resistant human HL60-40AF cells; type: functional, cell-based; details: not given
Outline: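 Differentiation-resistant HL60-40AF subclone adapted to grow in 1,25D, cultured in RPMI 1640 with 10% bovine calf serum. Compounds given in fresh medium with ethanol vehicle; 1,25D at 10 and 100 nM. 1×10^6 cells washed in PBS, stained on ice for 45 min with MY4-RD1 (CD14) and MO1-FITC (CD11b). Read by flow cytometry, gated on isotype controls.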

Compound | Activity
C=C1/C(=C\C=C2/CCC[C@@]3(C)C2CC[C@@H]3[C@]2(CC#CC(O)(C(F)(F)F)C(F)(F)F)C[C@H]2CCC(C)(C)O)C[C@@H](O)C[C@@H]1O (stereo partly specified) | Active
CC(C)(O)CC[C@@H]1C[C@@]1(CC#CC(O)(C(F)(F)F)C(F)(F)F)[C@H]1CCC2/C(=C/C=C3C[C@@H](O)C[C@H](O)C3)CCC[C@@]21C (stereo partly specified) | Active
